High-throughput results as filed in PubChem BioAssay.
Efa HMGR inh: E. faecalis class II HMG-CoA reductase inhibition. purified E. faecalis HMGR, NADPH absorbance 340 nm kinetic. inhibition, % at 10 µM. 190,000 tested, 0.41% active. AID 1066;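 active means inhibition above a set limit, the median over all tested compounds plus 3 SD, cut at about 9.5% in these data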;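 further: enzyme runs in reverse so mevalonate oxidation gives rising NADPH absorbance; 0% = complete reaction with DMSO and 100% = background rate lacking mevalonate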
Rad51 HR inh: blocks human Rad51 in homologous recombination; hRad51 DNA strand exchange, fluorescence dequenching; inhibition, % at 10 µM; 200,000 tested, 0.085% active;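 active means inhibition above 40% at the single screening dose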;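 further: 0% = DMSO control wells and 100% = blanks with heterologous ssDNA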
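Test system: preformed human Rad51 ssDNA filaments. Compound dosing: single dose, 10 µM final compound. Incubation: filaments 15 min 37 °C, then compound 30 min. Technique: FRET fluorescence dequenching, excitation 485 nm, emission 520 nm. Read-out basis: percent inhibition from fluorescence, normalised to plate control and blank means. Benchmarks: plate controls and plate blanks.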
ABCB1 block: blocks JC-1 efflux by human ABCB1 transporter; CCRF-Adr cells, flow cytometry; inhibition, % at 6.6 µM; 190,000 tested, 0.067% active; AID 1326; P08183; in the data active means inhibition above about 40%;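 further: 0% = vehicle and 100% = reference inhibitor; higher value means more JC-1 retained so stronger ABCB1 efflux block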
PERK inhibitor: inhibitors of human PERK kinase; 220,000 tested, 0.17% active; Q9NZJ5; inhibition, % at 5.6 µM; AID 1416; CHO PERK-DD fusion, SEAP luminescence translation reporter;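 active means inhibition above the mean inhibition of all tested compounds plus 3 SD, set separately per screening campaign, cut at about 2.9% in these data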;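 further: PERK kinase domain activated by AP20187 dimerizer at 100 nM; 0% = DMSO with dimerizer and 100% = rapamycin at 8.4 µM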
Furin inh: inhibitors of human furin | inhibition, % at 20 µM or 30 µM | purified furin, fluorogenic substrate cleavage | 220,000 tested, 0.061% active | P09958; in the data active means inhibition above about 25%
Target sequence (P09958 108-714 limits assumed): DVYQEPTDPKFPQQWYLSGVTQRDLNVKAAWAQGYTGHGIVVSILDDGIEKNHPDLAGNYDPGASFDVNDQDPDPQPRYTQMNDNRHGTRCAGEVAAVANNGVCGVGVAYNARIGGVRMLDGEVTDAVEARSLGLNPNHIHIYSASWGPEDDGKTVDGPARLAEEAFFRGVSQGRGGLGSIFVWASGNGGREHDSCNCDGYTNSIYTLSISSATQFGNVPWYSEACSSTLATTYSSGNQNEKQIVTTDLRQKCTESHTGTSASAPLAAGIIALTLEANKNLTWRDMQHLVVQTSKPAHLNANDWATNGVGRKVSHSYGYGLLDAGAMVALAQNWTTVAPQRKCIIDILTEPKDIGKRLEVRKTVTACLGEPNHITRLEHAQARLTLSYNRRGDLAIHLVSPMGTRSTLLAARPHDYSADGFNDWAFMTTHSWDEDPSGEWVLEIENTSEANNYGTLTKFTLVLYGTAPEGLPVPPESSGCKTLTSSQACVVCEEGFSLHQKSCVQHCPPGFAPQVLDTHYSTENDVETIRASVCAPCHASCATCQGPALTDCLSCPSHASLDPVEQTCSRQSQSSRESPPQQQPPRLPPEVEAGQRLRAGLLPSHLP
ABCG2 inh: blocks JC-1 efflux by human ABCG2 transporter; Q9UNQ0; IgMXP3 cells, flow cytometry; inhibition, % at 6.6 µM; 190,000 tested, 0.1% active;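 active means inhibition above 80%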;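 further: 0% = DMSO and 100% = nicardipine control wells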
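Test system: ABCG2 IgMXP3 and barcoded ABCB1 CCRF-Adr cell mix; Schedule: cells with compound and JC-1, 10 min at 25 °C, rotating, no wash; Technique: flow cytometry of retained JC-1 fluorescence; Measure: % inhibition of efflux relative to nicardipine and DMSO; Controls: nicardipine high and DMSO low controls.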
Starred values were filed as active, the others as inactive; i = inactive; x = not tested or not shown; + = active, no number. An excerpt weighted towards active compounds, which were near 0.77% of everything screened.

SMILES	Efa HMGR inh	Rad51 HR inh	ABCB1 block	PERK inhibitor	Furin inh	ABCG2 inh
O=C(Cn1cnc([N+](=O)[O-])n1)N/N=C/c1ccccc1O	-3.8	-4.7	-0.3	3.4*	-0.7	-1.5
Cc1cccc(N/N=C(\C#N)S(=O)(=O)C(C)(C)C)c1	16.6*	17.6	0.3	0.3	-18.1	1.0
O=C(CSc1nnnn1-c1cccc2ccccc12)Nc1ccc(N2CCOCC2)c(Cl)c1	-2.2	-5.4	0.0	-1.6	-0.3	0.0
CSc1nc(O)cc(=O)n1-c1ccc(F)cc1	-2.1	10.4	-0.1	0.9	-30.7	0.0
O=C(CSc1nnnn1-c1ccccc1)Nc1ccc(N2CCOCC2)c(Cl)c1	15.2*	0.7	0.2	1.9	-24.0	4.3
C/C(=N\OC(=O)c1ccc(F)cc1)c1nccs1	-3.6	-5.6	0.0	3.2*	-3.3	1.2
Cc1cc([N+](=O)[O-])ccc1NC(=O)CSc1nccc(=O)[nH]1	-5.9	33.6	1.2	0.1	-22.3	8.2
C=CCNc1ncnc2c1ncn2C1OC(CO)C(O)C1O (stereo not given)	-5.5	2.9	0.5	3.0*	-28.1	1.2
CN1CCN(C(=O)CC2(CC(=O)O)CCCC2)CC1	12.6*	4.1	0.3	0.7	-37.0	0.5
O=C1NC(c2cccnc2)C(C(=O)c2cccs2)C(O)(C(F)(F)F)N1 (stereo not given)	0.1	2.6	0.3	1.0	-14.2	0.8
O=C(Nc1cccnc1)c1cccc(-c2cc3ccccc3oc2=O)c1	-0.8	0.1	0.1	0.3	-15.5	1.0
Cc1csc2c(SCC(=O)NNC(=O)C(Cl)Cl)ncnc12	x	-8.4	x	3.1*	-12.3	x
CCOc1cccc(-c2csc(C3COc4ccccc4O3)n2)c1 (stereo not given)	0.0	-3.0	-0.4	0.0	-12.8	-1.4
O=c1nc2n(c3ncccc13)CCCCC2	-5.3	-3.2	0.0	0.2	-12.8	0.4
CN(C)c1ccc(C=NCC2COc3ccccc3O2)cc1 (stereo not given)	-2.2	-8.1	-0.2	0.5	1.4	-0.2
COc1ccc(NCC(=O)N/N=C/c2cc([N+](=O)[O-])ccc2N2CCCC2)cc1	2.5	-1.6	0.0	-0.5	9.5	0.5
O=C(c1ccccc1)N1CCSC1=S	-0.2	-1.2	-0.1	3.0*	-18.0	-0.1
CSc1nc(Sc2ccc(Cl)cc2)c2ccccc2n1	-9.4	x	0.5	2.9*	-21.5	2.4
Cc1nc2ccccc2c(=O)n1/N=C/c1ccc(N(C)C)cc1	-0.3	1.1	0.2	1.1	-18.3	2.0
Cc1ccc(C(=O)N/N=C/C=C/c2ccccc2)o1	10.9*	0.5	-0.2	-0.4	12.8	5.9
N#CC1(c2ccc(NC(=O)c3ccccc3)cc2)CCCC1	12.9*	-1.9	1.0	0.7	-16.2	5.2
CCOC(=O)CNC(=O)c1ccc(SCC)cc1	x	9.8	x	1.7	-17.3	x
CCO[C@@H]1OC(C(=O)N2CCOCC2)=C[C@H](c2ccc(C(F)(F)F)cc2)[C@H]1CCCO	-3.1	8.7	1.2	-0.6	-19.1	12.7
Cc1cccc(NC(=O)c2cnc3ccccn3c2=O)c1	-0.9	-2.9	0.1	3.1*	-14.8	5.0
CC1=NNC(=O)C(CC(=O)Nc2ccc(Cl)c(Cl)c2)C1 (stereo not given)	-9.1	-1.2	0.1	1.0	-13.0	16.0
SMILES	Efa HMGR inh	Rad51 HR inh	ABCB1 block	PERK inhibitor	Furin inh	ABCG2 inh
COC(=O)c1scc(C)c1N1C(=O)c2ccccc2C1=O	x	-8.1	x	2.9*	-15.4	x
COc1cc(C2C3=C(CCCC3=O)Nc3[nH]n(-c4ccccc4)c(=O)c32)ccc1OC(C)=O (stereo not given)	-2.1	1.5	0.2	1.3	-16.6	1.9
Cc1[nH]nc2c1C(c1ccsc1)C1=C(CC(C)(C)CC1=O)N2 (stereo not given)	14.8*	0.8	1.1	-0.2	-40.9	1.3
Cc1ccc2oc(-c3ccc(NC(=O)c4ccc5c(c4)OCO5)cc3)nc2c1	1.5	-8.1	-1.0	1.9	16.7	-2.7
O=C(c1cncs1)N1CCCC(CNS(=O)(=O)c2cccs2)C1 (stereo not given)	-6.3	6.3	0.5	-0.1	-7.1	3.3
Cn1cc([N+](=O)[O-])c(C(=O)NCc2ccco2)n1	-5.1	11.9	0.5	3.8*	-6.6	0.8
Cc1ccc(N2CCCn3c2cc(C)c(C#N)c3=O)cc1Cl	-7.9	-0.1	2.1	0.0	-17.3	5.4
COCCN1CCN(Cc2cn[nH]c2-c2cc3ccccc3o2)CC1	-4.5	11.4	0.3	0.2	-23.7	0.7
CCOC(=O)c1cc(C)sc1/N=C/C1C(=O)CCCC1=O	-3.3	2.0	-1.0	2.2	36.6*	-5.8
CN1CCN(c2ccccc2NC(=O)c2cccc(OCc3ccccc3)c2)CC1	2.1	4.9	18.4	-0.9	35.0*	13.6
CCn1cc(/C=N/NS(=O)(=O)c2ccc(OC)cc2)c(C)n1	-2.5	45.4*	0.7	0.0	-11.8	9.8
COc1ccc([N+](=O)[O-])cc1NC(=O)COC(=O)Cc1cc(OC)c(OC)c(OC)c1	-1.3	x	0.7	-0.6	-18.5	21.6
COc1ccc(/C=C/C(=O)NCC(c2ccc(F)cc2)N2CCOCC2)cc1OC (stereo not given)	x	x	x	-1.0	-7.1	x
COC(=O)C(NNc1ccccc1C)(NC(=O)c1ccc(F)cc1)C(F)(F)F (stereo not given)	1.8	-2.8	0.5	0.3	-10.6	0.0
CCn1c(SCC(=O)O)nnc1-c1ccccc1OC	-0.4	x	-0.2	0.5	-15.9	0.0
CCCCOc1ccc(Cc2n[nH]c(=S)n2N)cc1	-4.1	4.6	-2.2	-1.0	-3.1	-6.7
CCc1nnc(NS(=O)(=O)c2ccc(N=CC3=C(O)CC(C)(C)CC3=O)cc2)s1	-8.4	x	1.1	1.3	26.1*	3.6
CCOc1ccccc1NC(=O)N1CCC(NC(=O)c2cccc(C)c2)CC1	-1.5	-1.1	0.3	-1.1	6.9	0.8
Cc1ccc(NC(=S)NC(=O)CC2CC(C)(C)OC2=O)cc1 (stereo not given)	28.0*	x	0.1	-0.4	-23.4	0.7
Cc1cc(=O)[nH]c(N/N=C/c2ccc(N(C)C)cc2)n1	13.6*	0.1	-0.1	0.6	-13.0	-0.2
O=C(N/N=C/c1cc(Br)cc(Br)c1O)c1cccc(N2CCCC2=O)c1	14.3*	-20.6	-1.0	1.1	-29.9	-1.6
COc1ccc([C@H]2CC(=O)c3c(O)cc(O)cc3O2)cc1O	x	7.1	x	1.6	-10.8	x
NC(=O)C1Cc2ccccc2CN1S(=O)(=O)c1cccs1 (stereo not given)	9.7*	-19.8	0.8	1.1	-36.6	28.4
CC1CN(C(=O)c2cccc(S(=O)(=O)Nc3ccc(Cl)cc3)c2)CC(C)O1 (stereo not given)	24.2*	-2.2	0.8	0.1	-19.6	4.3
O=C(CC(=O)NN=C1CCCCCC1)NCc1cccnc1	14.7*	-49.0	1.4	0.0	-1.3	4.2
